According to ChEMBL document CHEMBL1122750, “8-Hydroxy-2-(alkylamino)tetralins and related compounds as central 5-hydroxytryptamine receptor agonists” (1984):
Active and inactive are the calls of the source. The calls are words filed in the database; no cut-off is given here.

Assays:
[1] = tested on: Rattus norvegicus; test: Compound was tested for subcutaneous dose giving half-maximal decrease of Dopa formation in the rat brain (limbic); format: functional; details: sc
[2] = biological target: T1, Serotonin (5-HT) receptor (Rattus norvegicus) (UniProt P35563+P35365+P32305+P31388+Q9JJ16+P28564+P30994+Q62758+P08909+P14842+P30940+P35364+P19327+P28565); test: Subcutaneous dose giving half-maximal decrease of 5-HTP formation in the rat brain hemispheres (cortex); format: functional, tissue-based
In short: (§1)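 Male Sprague-Dawley rats (200–350 g) were reserpinized. Reserpine was dissolved in glacial acetic acid and made up with 5.5% glucose. Test drug was given sc in saline, at neutral pH, 5 or 10 mL/kg. Brain-part 5-HTP formation was measured spectrofluorometrically. ED50 (half-maximal decrease) came from 4–6 dose levels, n = 3-5.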

[3] = biological target: T1, Serotonin (5-HT) receptor (Rattus norvegicus); test: Subcutaneous dose giving half-maximal decrease of 5-HTP formation in the rat brain (limbic); format: functional, tissue-based; in short: as §1
[4] = biological target: T1, Serotonin (5-HT) receptor (Rattus norvegicus); test: Subcutaneous dose giving half-maximal decrease of 5-HTP formation in the rat brain (striatum); format: functional, tissue-based; in short: as §1
[5] = tested on: Rattus norvegicus; test: Compound was tested for subcutaneous dose giving half-maximal decrease of Dopa formation in the rat brain (striatum); format: functional; details: sc
[6] = biological target: T2, Dopamine receptor (Rattus norvegicus) (UniProt P25115+P19020+P30729+P18901+P61169); test: Subcutaneous dose giving half-maximal decrease of Dopa formation in the rat brain (striatum); format: functional, tissue-based
[7] = biological target: T2, Dopamine receptor (Rattus norvegicus); test: Subcutaneous dose giving half-maximal decrease of Dopa formation in the rat brain (limbic); format: functional, tissue-based
[8] = tested on: Rattus norvegicus; test: Compound was tested for subcutaneous dose giving half-maximal decrease of 5-HTP formation in the rat brain (striatum); Inactive; format: functional, organism-based; in short: as §1
[9] = tested on: Rattus norvegicus; test: Compound was tested for subcutaneous dose giving half-maximal decrease of 5-HTP formation in the rat brain (limbic); Inactive; format: functional, organism-based; in short: as §1
[10] = tested on: Rattus norvegicus; test: Compound was tested for subcutaneous dose giving half-maximal decrease of 5-HTP formation in the rat brain hemispheres (cortex); Inactive; format: functional, organism-based; in short: as §1

SMILES	ED50 [1] [µmol/kg]	ED50 [2] [µmol/kg]	ED50 [3] [µmol/kg]	ED50 [4] [µmol/kg]	ED50 [5] [µmol/kg]	ED50 [6]	ED50 [7]	ED50 [8]	ED50 [9]	ED50 [10]
CCN(CC)C(=O)[C@@H]1C=C2c3cccc4[nH]cc(c34)C[C@H]2N(C)C1 [LYSERGIDE]	0.39	0.036	0.036	0.035	0.395					
CCCN(CC)C1CCc2cccc(O)c2C1 (stereo not given)		0.066	0.057	0.059		inactive	inactive			
CNC1CCc2cccc(O)c2C1 (stereo not given)		1.8	1.5	1.6		inactive	inactive			
CCN(CC)C1CCc2cccc(O)c2C1 (stereo not given)		0.07	0.054	0.068		inactive	inactive			
CCCCN(CCC)C1CCc2cccc(O)c2C1 (stereo not given)		0.34	0.27	0.26		inactive	inactive			
CCNC1CCc2cccc(O)c2C1 (stereo not given)		0.22	0.27	0.2		inactive	inactive			
CCCN(CCC)[C@H]1CCc2cccc(O)c2C1		0.077	0.061	0.065		inactive	inactive			
CCCN(Cc1ccccc1)C1CCc2cccc(O)c2C1 (stereo not given)		2.3	2.7	2.9		inactive	inactive			
CCCNC1CCc2cccc(O)c2C1 (stereo not given)		0.18	0.14	0.15		inactive	inactive			
CCCN(CCC)C1CCc2cccc(OC)c2C1 (stereo not given)		0.23	0.34	0.29		inactive	inactive			
CCCCCCCCNC1CCc2cccc(O)c2C1 (stereo not given)						inactive	inactive	inactive	inactive	inactive
CCCN(CCC)C1CCc2c(OC)ccc(OC)c2C1 (stereo not given)	0.905				1.24			inactive	inactive	inactive
CCCN(CCC)C1CCc2c(O)ccc(O)c2C1 (stereo not given)	5.2				5.4			inactive	inactive	inactive
CC(C)NC1CCc2cccc(O)c2C1 (stereo not given)		4.1	2.6	2.9		inactive	inactive			
CCCN(CCC)[C@@H]1CCc2cccc(O)c2C1		0.05	0.036	0.047		inactive	inactive			
CCCCNC1CCc2cccc(O)c2C1 (stereo not given)		6.3	4.3	4.5		inactive	inactive			
Oc1cccc2c1CC(N1CCCCC1)CC2 (stereo not given)		1.4	1.6	1.1		inactive	inactive			
CCCN(CCC)C1CCc2cccc(O)c2C1 (racemic)		0.063	0.052	0.052		inactive	inactive			
CCCCN(CCCC)C1CCc2cccc(O)c2C1 (stereo not given)		5.7	5	6.6		inactive	inactive			
CN(C)C1CCc2cccc(O)c2C1 (stereo not given)		0.36	0.38	0.43		inactive	inactive			
